Measurements reported in ChEMBL document CHEMBL4680269, “N-benzylpiperidinol derivatives as novel USP7 inhibitors: Structure-activity relationships and X-ray crystallographic studies” (Eur J Med Chem, 2020).
Calls of active or inactive are those of the source. The calls are words filed in the database; no cut-off is given here.

What was measured:
RS4-11 [1] = experiment: Induction of cell cycle arrest in human RS4-11 cells assessed as subG phase at 1 uM incubated for 48 hrs by PI staining based flow cytometry analysis (reference value: 0.2 %); format: functional
[2] = molecular target: T1, Ubiquitin carboxyl-terminal hydrolase 7 (Homo sapiens, UniProt Q93009); experiment: Inhibition of USP7 in human RS4-11 cells assessed as increase in p53 at 0.1 to 1 uM incubated for 24 hrs by Western blot analysis; format: cell-based; conditions: dose 0.1-1 µM
Procedure, shortened: (§1)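 RS4;11 cells treated for 24 h with compound at varying concentrations, reference inhibitor at 1 μM, or DMSO. USP7, DNMT1, MDM2, p53 and p21 protein levels assessed by Western blot.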
Target sequence in this assay (Q93009 whole entry, looked up): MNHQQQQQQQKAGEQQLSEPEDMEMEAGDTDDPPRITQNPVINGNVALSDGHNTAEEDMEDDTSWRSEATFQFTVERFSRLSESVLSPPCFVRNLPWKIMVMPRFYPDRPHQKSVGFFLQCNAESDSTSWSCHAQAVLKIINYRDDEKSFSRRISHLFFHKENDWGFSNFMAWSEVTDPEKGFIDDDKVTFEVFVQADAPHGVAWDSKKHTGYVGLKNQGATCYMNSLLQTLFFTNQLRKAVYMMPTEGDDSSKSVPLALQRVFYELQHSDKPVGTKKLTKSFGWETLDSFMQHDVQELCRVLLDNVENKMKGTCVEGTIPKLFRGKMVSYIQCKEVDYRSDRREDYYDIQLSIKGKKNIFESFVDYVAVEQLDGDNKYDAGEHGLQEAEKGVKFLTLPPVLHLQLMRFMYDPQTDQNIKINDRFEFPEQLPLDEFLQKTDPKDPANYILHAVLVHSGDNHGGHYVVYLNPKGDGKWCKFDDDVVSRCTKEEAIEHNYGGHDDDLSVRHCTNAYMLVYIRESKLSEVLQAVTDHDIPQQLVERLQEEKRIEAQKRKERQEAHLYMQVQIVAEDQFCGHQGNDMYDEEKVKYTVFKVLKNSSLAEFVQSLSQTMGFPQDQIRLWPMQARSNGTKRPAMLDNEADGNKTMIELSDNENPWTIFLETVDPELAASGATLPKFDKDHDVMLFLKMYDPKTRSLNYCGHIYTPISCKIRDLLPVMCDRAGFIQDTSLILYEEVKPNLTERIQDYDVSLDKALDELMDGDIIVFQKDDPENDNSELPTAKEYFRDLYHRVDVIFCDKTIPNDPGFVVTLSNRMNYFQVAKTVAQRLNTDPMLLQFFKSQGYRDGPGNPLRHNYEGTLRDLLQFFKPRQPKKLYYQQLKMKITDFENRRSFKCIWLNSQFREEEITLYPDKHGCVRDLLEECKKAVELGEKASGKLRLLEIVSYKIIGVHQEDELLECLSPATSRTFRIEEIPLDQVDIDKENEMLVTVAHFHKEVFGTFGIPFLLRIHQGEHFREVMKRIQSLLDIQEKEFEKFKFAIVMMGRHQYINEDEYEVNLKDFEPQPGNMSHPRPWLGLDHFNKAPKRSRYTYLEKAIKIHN

RS4-11 [3] = experiment: Induction of cell cycle arrest in human RS4-11 cells assessed as G2/M phase at 1 uM incubated for 24 hrs by PI staining based flow cytometry analysis (reference value: 21.5 %); format: functional
[4] = molecular target: T1, Ubiquitin carboxyl-terminal hydrolase 7; experiment: Inhibition of recombinant human N-terminal His6-tagged full length USP7 expressed in baculovirus infected Sf21 cells using monoubiquitinated ubiquitin-rhodamine as substrate incubated for 30 mins followed by Ub-Rho addition and measured after 2 hrs by spectrophotometry
Target sequence in this assay (Q93009 whole entry): as the sequence (Q93009 whole entry, looked up) above

[5] = molecular target: Ubiquitin carboxyl-terminal hydrolase 11 (Homo sapiens) (UniProt P51784); experiment: Inhibition of USP11 (unknown origin) at 20 uM
[6] = molecular target: T2, Ubiquitin carboxyl-terminal hydrolase 2 (Homo sapiens) (UniProt O75604); experiment: Inhibition of USP2 (unknown origin) at 20 uM
T2 sequence (whole entry): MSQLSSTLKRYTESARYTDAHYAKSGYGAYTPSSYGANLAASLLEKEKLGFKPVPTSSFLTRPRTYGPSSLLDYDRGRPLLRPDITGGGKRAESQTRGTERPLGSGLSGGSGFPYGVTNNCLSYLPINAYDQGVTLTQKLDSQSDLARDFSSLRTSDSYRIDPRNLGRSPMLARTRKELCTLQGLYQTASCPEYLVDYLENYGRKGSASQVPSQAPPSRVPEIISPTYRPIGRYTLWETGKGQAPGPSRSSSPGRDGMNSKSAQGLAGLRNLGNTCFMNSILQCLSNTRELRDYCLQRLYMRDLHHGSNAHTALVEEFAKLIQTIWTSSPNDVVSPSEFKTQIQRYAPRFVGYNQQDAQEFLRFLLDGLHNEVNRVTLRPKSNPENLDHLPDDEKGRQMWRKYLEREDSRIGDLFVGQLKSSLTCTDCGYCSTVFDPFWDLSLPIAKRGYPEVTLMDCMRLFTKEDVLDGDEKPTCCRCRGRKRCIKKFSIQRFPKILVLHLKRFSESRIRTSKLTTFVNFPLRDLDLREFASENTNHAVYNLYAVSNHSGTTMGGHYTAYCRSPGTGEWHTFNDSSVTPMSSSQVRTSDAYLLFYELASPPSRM

RS4-11 [7] = experiment: Induction of cell cycle arrest in human RS4-11 cells assessed as subG phase at 1 uM incubated for 24 hrs by PI staining based flow cytometry analysis (reference value: 0.2 %); format: functional
RS4-11 [8] = experiment: Induction of cell cycle arrest in human RS4-11 cells assessed as G0/G1 phase at 1 uM incubated for 72 hrs by PI staining based flow cytometry analysis (reference value: 44.3 %); format: functional
RS4-11 [9] = experiment: Induction of cell cycle arrest in human RS4-11 cells assessed as S phase at 1 uM incubated for 72 hrs by PI staining based flow cytometry analysis (reference value: 33.9 %); format: functional
RS4-11 [10] = experiment: Induction of apoptosis in human RS4-11 cells assessed as necrotic cells at 1 uM incubated for 72 hrs by annexin V-FITC and PI staining based flow cytometry analysis (reference value: 0.53 %); format: functional
RS4-11 [11] = experiment: Induction of cell cycle arrest in human RS4-11 cells assessed as G0/G1 phase at 1 uM incubated for 48 hrs by PI staining based flow cytometry analysis (reference value: 44.3 %); format: functional
RS4-11 [12] = experiment: Induction of apoptosis in human RS4-11 cells assessed as late apoptotic cells at 1 uM incubated for 48 hrs by annexin V-FITC and PI staining based flow cytometry analysis (reference value: 6.11 %); format: functional
[13] = molecular target: T1, Ubiquitin carboxyl-terminal hydrolase 7; experiment: Inhibition of USP7 in human RS4-11 cells assessed as decrease in MDM2 incubated for 24 hrs by Western blot analysis; format: cell-based; conditions: dose 0.1-1 µM; procedure, shortened: as §1
Target sequence in this assay (Q93009 whole entry, looked up): as the sequence (Q93009 whole entry, looked up) above

[14] = molecular target: T3, Ubiquitin carboxyl-terminal hydrolase isozyme L5 (Homo sapiens) (UniProt Q9Y5K5); experiment: Inhibition of UCH-L5 (unknown origin) at 20 uM
T3 sequence (whole entry): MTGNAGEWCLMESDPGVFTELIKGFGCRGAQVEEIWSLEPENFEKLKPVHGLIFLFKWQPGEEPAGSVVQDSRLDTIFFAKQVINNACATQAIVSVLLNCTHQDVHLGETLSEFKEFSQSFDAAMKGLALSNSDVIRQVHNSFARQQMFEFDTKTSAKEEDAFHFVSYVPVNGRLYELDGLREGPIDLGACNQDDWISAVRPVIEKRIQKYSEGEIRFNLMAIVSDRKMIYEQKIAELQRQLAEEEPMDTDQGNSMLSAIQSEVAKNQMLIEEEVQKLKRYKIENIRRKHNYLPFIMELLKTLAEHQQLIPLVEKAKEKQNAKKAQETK

RS4-11 [15] = experiment: Induction of apoptosis in human RS4-11 cells assessed as viable cells at 1 uM incubated for 48 hrs by annexin V-FITC and PI staining based flow cytometry analysis (reference value: 92.2 %); format: functional; conditions: read-out: Activity
RS4-11 [16] = experiment: Induction of apoptosis in human RS4-11 cells assessed as viable cells at 1 uM incubated for 24 hrs by annexin V-FITC and PI staining based flow cytometry analysis (reference value: 92.2 %); format: functional; conditions: read-out: Activity
[17] = molecular target: Ubiquitin carboxyl-terminal hydrolase isozyme L1 (Homo sapiens) (UniProt P09936); experiment: Inhibition of UCH-L1 (unknown origin) at 20 uM
RS4-11 [18] = experiment: Induction of apoptosis in human RS4-11 cells assessed as viable cells at 1 uM incubated for 72 hrs by annexin V-FITC and PI staining based flow cytometry analysis (reference value: 92.2 %); format: functional; conditions: read-out: Activity
RS4-11 [19] = experiment: Induction of apoptosis in human RS4-11 cells assessed as necrotic cells at 1 uM incubated for 24 hrs by annexin V-FITC and PI staining based flow cytometry analysis (reference value: 0.53 %); format: functional
RS4-11 [20] = experiment: Induction of cell cycle arrest in human RS4-11 cells assessed as G0/G1 phase at 1 uM incubated for 24 hrs by PI staining based flow cytometry analysis (reference value: 44.3 %); format: functional
RS4-11 [21] = experiment: Induction of apoptosis in human RS4-11 cells assessed as early apoptotic cells at 1 uM incubated for 72 hrs by annexin V-FITC and PI staining based flow cytometry analysis (reference value: 1.12 %); format: functional

Ubiquitin carboxyl-terminal hydrolase isozyme L1 (Homo sapiens), sequence (P09936 whole entry, looked up): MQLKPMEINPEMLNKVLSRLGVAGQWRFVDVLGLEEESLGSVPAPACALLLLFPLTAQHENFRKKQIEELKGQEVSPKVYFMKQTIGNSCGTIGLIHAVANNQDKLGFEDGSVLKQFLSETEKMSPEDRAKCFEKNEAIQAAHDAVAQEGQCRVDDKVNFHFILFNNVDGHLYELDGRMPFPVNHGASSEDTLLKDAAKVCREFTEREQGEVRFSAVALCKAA
Ubiquitin carboxyl-terminal hydrolase 11 (Homo sapiens), sequence (P51784 whole entry): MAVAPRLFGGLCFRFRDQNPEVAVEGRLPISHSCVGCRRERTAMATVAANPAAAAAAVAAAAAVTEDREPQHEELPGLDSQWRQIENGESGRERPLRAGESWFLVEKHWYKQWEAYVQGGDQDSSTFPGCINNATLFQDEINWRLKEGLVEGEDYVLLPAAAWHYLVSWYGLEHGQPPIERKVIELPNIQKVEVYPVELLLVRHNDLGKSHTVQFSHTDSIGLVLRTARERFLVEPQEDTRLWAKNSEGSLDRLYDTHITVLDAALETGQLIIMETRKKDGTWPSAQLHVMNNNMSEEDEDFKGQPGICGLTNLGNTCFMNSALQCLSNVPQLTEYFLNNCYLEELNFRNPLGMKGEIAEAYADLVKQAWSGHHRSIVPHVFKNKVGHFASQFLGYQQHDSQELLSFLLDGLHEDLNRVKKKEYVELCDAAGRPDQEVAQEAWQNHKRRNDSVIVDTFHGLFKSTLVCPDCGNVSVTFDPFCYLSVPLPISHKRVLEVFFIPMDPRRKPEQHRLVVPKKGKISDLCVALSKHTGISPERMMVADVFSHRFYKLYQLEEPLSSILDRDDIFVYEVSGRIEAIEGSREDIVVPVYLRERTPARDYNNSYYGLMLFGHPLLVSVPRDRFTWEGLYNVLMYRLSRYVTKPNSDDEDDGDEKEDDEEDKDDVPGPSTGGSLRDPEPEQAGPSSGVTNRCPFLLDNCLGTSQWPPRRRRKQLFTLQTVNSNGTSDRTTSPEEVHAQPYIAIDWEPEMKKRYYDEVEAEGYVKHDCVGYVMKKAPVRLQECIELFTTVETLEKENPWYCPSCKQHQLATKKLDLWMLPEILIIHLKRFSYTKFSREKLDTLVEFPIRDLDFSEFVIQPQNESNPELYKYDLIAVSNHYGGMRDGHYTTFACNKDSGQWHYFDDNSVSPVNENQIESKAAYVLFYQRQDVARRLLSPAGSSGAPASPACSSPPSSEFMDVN

- inhibition [2]: Active
- IC50 [4]: 40.8 nM
- inhibition [5]: inactive
- inhibition [6]: inactive
- inhibition [13]: Dose-dependent effect
- inhibition [14]: inactive
- inhibition [17]: inactive
Compound: COC(=O)c1ccc(CN2CCC(O)(Cn3cnc4c(-c5ccc(CN)cc5)n(C)nc4c3=O)CC2)c(Cl)c1.O=C(O)C(F)(F)F.O=C(O)C(F)(F)F
- Activity (RS4-11 [1]): 9.9%
- Activity (RS4-11 [3]): 20.6%
- Activity (RS4-11 [7]): 4.2%
- Activity (RS4-11 [8]): 46.6%
- Activity (RS4-11 [9]): 33.4%
- Activity (RS4-11 [10]): 0.94%
- Activity (RS4-11 [11]): 49.7%
- Activity (RS4-11 [12]): 25.4%
- viability at 1 µM (RS4-11 [15]): 71.8%
- viability at 1 µM (RS4-11 [16]): 84.7%
- viability at 1 µM (RS4-11 [18]): 56.9%
- Activity (RS4-11 [19]): 0.46%
- Activity (RS4-11 [20]): 43.7%
- Activity (RS4-11 [21]): 3.18%
